Active and inactive are the calls of the source. The rule behind the calls is not given here.
What was measured:
[1] = tested on: SK-BR-3; test: Cell cycle arrest in human SK-BR-3 cells assessed as accumulation at G2/M phase at 5 uM after 18 hrs using propidium iodide staining by FACS analysis; type: functional
Outline: (§1)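 SKBR-3 cells in RPMI1640 with 10% heat-inactivated FBS at 37 °C and 5% CO₂ were treated for the stated times. Cells were fixed overnight in 70% EtOH at −20 °C, then stained with propidium iodide buffer (38 mM sodium citrate pH 7.5, 69 µM PI, 120 µg/mL RNase A) for 15 min at room temperature in the dark. Up to 1×10⁴ gated cells were analyzed by flow cytometry, giving percent distribution per phase.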

[2] = tested on: SK-BR-3; test: Cell cycle arrest in human SK-BR-3 cells assessed as accumulation at Sub-G1 phase at 0.10 uM after 6 hrs using propidium iodide staining by FACS analysis; type: functional
[3] = tested on: SK-BR-3; test: Cell cycle arrest in human SK-BR-3 cells assessed as accumulation at G2/M phase at 0.50 uM after 18 hrs using propidium iodide staining by FACS analysis; type: functional; outline: as §1
[4] = tested on: U-251; test: Growth inhibition of human U251 cells after 48 hrs by SRB assay; type: functional
[5] = tested on: HT-29; test: Antitumor activity against human HT-29 cells xenografted in BALB/c athymic nu/nu mouse assessed as decrease in tumor weight at 5 mg/kg/day, ip administered 5 times per week for 3 weeks; type: functional, organism-based
Outline: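 Athymic BALB/c nu/nu mice received s.c. HT29 cells in Matrigel, 200 µL per site at two flank sites. Treatment started at ~200 mm³: 5 mg/kg/d i.p., five times weekly for three weeks, in 1% DMSO/sesame oil; controls got vehicle. Three mice per group. Tumors were measured twice weekly by caliper, volume = width²×length/2. Tumors were excised and weighed at the end.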

[6] = tested on: SK-BR-3; test: Cell cycle arrest in human SK-BR-3 cells assessed as accumulation at G1 phase at 0.10 uM after 3 hrs using propidium iodide staining by FACS analysis; type: functional; outline: as §1
[7] = tested on: MDA-MB-231; test: Growth inhibition of human MDA-MB-231 cells after 48 hrs by SRB assay; type: functional
[8] = tested on: SN12C; test: Growth inhibition of human SN12C cells after 48 hrs by SRB assay; type: functional
[9] = AUC (0 to t) in Sprague-Dawley rat at 20 mg/kg, ip; type: ADME, organism-based; set-up: dose 20 mg/kg, route intraperitoneal; settings: plasma
Outline: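 Male Sprague–Dawley rats (300–350 g), n=3, fasted overnight with water available, given a single 20 mg/kg i.p. dose in PBS with 0.1% Tween80 and 20% DMSO. Blood drawn into heparinized tubes at 0, 0.25, 0.5, 1, 2, 4, 8 and 24 h. Plasma measured by LC-MS/MS against an internal standard. Parameters from non-compartmental analysis.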

[10] = tested on: HT-29; test: Growth inhibition of human HT-29 cells after 48 hrs by SRB assay; type: functional
[11] = tested on: HCT-15; test: Growth inhibition of human HCT15 cells after 48 hrs by SRB assay; type: functional
[12] = tested on: SK-BR-3; test: Cell cycle arrest in human SK-BR-3 cells assessed as accumulation at G2/M phase at 0.10 uM after 12 hrs using propidium iodide staining by FACS analysis; type: functional; outline: as §1
[13] = tested on: SK-BR-3; test: Cell cycle arrest in human SK-BR-3 cells assessed as accumulation at Sub-G1 phase at 0.25 uM after 18 hrs using propidium iodide staining by FACS analysis; type: functional
[14] = tested on: TK-10; test: Growth inhibition of human TK10 cells after 48 hrs by SRB assay; type: functional
[15] = tested on: SK-BR-3; test: Cell cycle arrest in human SK-BR-3 cells assessed as accumulation at G1 phase at 0.50 uM after 6 hrs using propidium iodide staining by FACS analysis; type: functional; outline: as §1
[16] = tested on: SK-BR-3; test: Cell cycle arrest in human SK-BR-3 cells assessed as accumulation at Sub-G1 phase at 5 uM after 18 hrs using propidium iodide staining by FACS analysis; type: functional
[17] = tested on: OVCAR-5; test: Growth inhibition of human OVCAR5 cells after 48 hrs by SRB assay; type: functional
[18] = tested on: MCF7; test: Growth inhibition of human MCF7 cells after 48 hrs by SRB assay; type: functional
[19] = tested on: SK-BR-3; test: Cell cycle arrest in human SK-BR-3 cells assessed as accumulation at S phase at 0.50 uM after 3 hrs using propidium iodide staining by FACS analysis; type: functional
[20] = tested on: HOP-62; test: Growth inhibition of human HOP62 cells after 48 hrs by SRB assay; type: functional
[21] = Mean residence time (0 to t) in Sprague-Dawley rat at 20 mg/kg, ip; type: ADME, organism-based; set-up: dose 20 mg/kg, route intraperitoneal; settings: in vivo
Outline: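 Male Sprague–Dawley rats (300–350 g, n=3), fasted overnight with water allowed. Single 20 mg/kg i.p. dose in PBS with 0.1% Tween80 and 20% DMSO. Blood taken from saphenous and femoral veins into heparinized tubes at 0, 0.25, 0.5, 1, 2, 4, 8 and 24 h. Plasma quantified by LC-MS/MS (MRM, 483.3→404.3) after tert-butyl methyl ether/hexane extraction. Parameters derived non-compartmentally.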

[22] = tested on: A549; test: Growth inhibition of human A549 cells after 48 hrs by SRB assay; type: functional
[23] = tested on: Mus musculus; test: Acute toxicity in nude mouse assessed as body weight loss at 100 to 400 mg/kg administered as single dose measured after 2 weeks; type: organism-based; set-up: dose 100-400 mg/kg; settings: in vivo, 336 h
[24] = Cmax in Sprague-Dawley rat plasma at 20 mg/kg, ip; type: ADME, organism-based; set-up: dose 20 mg/kg, route intraperitoneal
Outline: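 Male Sprague–Dawley rats (300–350 g, n=3), fasted overnight, received one i.p. dose in PBS with 0.1% Tween80 and 20% DMSO. Blood (150 µL) was drawn from saphenous and femoral veins into heparinized tubes at 0–24 h, and plasma was stored at –20 °C. Samples underwent tert-butyl methyl ether/n-hexane extraction, then C18 isocratic LC-MS/MS in MRM mode with an internal standard; the method was validated over 0.1–100 ng/mL.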

[25] = tested on: SK-BR-3; test: Cell cycle arrest in human SK-BR-3 cells assessed as accumulation at G1 phase at 0.10 uM after 12 hrs using propidium iodide staining by FACS analysis; type: functional; outline: as §1
[26] = tested on: SK-BR-3; test: Cell cycle arrest in human SK-BR-3 cells assessed as accumulation at S phase at 5 uM after 6 hrs using propidium iodide staining by FACS analysis; type: functional
[27] = tested on: SK-BR-3; test: Cell cycle arrest in human SK-BR-3 cells assessed as accumulation at G1 phase at 0.10 uM after 18 hrs using propidium iodide staining by FACS analysis; type: functional; outline: as §1

Cc1ccc(C)c(COc2cc(NC(=O)c3ccc4c(c3)OCO4)ccc2N(C)S(C)(=O)=O)c1
Activity [1]: 21.8% | Activity [2]: 3.6% | Activity [3]: 22.27% | growth inhibition (GI) [4]: Dose-dependent effect | GI50 ([4]; U-251, 48 h): 266 nM | TGI ([4]; U-251, 48 h): 21900 nM | CC50 ([4]; U-251, 48 h, read-out: LC50 (the source's name)): > 100000 nM | Activity [5]: Active | Activity [6]: 70.84% | growth inhibition (GI) [7]: Dose-dependent effect | GI50 ([7]; MDA-MB-231, 48 h): 256 nM | TGI ([7]; MDA-MB-231, 48 h): 926 nM | CC50 ([7]; MDA-MB-231, 48 h, read-out: LC50 (the source's name)): > 100000 nM | GI50 [8]: 472 nM | TGI [8]: > 100000 nM | growth inhibition (GI) [8]: Dose-dependent effect | CC50 ([8]; read-out: LC50 (the source's name)): > 100000 nM | AUC(0-t) [9]: 16300 ng·h/mL | growth inhibition (GI) [10]: Dose-dependent effect | GI50 ([10]; HT-29, 48 h): 77.2 nM | TGI ([10]; HT-29, 48 h): 419 nM | CC50 ([10]; HT-29, 48 h, read-out: LC50 (the source's name)): > 100000 nM | growth inhibition (GI) [11]: Dose-dependent effect | GI50 ([11]; HCT-15, 48 h): 289 nM | TGI ([11]; HCT-15, 48 h): > 100000 nM | CC50 ([11]; HCT-15, 48 h, read-out: LC50 (the source's name)): > 100000 nM | Activity [12]: 12.05% | Activity [13]: 8.89% | growth inhibition (GI) [14]: Dose-dependent effect | GI50 ([14]; TK-10, 48 h): 354 nM | TGI ([14]; TK-10, 48 h): > 100000 nM | CC50 ([14]; TK-10, 48 h, read-out: LC50 (the source's name)): > 100000 nM | Activity [15]: 67.1% | Activity [16]: 8.31% | growth inhibition (GI) [17]: Dose-dependent effect | GI50 ([17]; OVCAR-5, 48 h): 538 nM | TGI ([17]; OVCAR-5, 48 h): > 100000 nM | growth inhibition (GI) [18]: Dose-dependent effect | TGI ([18]; MCF7, 48 h): > 100000 nM | CC50 ([18]; MCF7, 48 h, read-out: LC50 (the source's name)): > 100000 nM | Activity [19]: 17.76% | growth inhibition (GI) [20]: Dose-dependent effect | GI50 ([20]; HOP-62, 48 h): 329 nM | TGI ([20]; HOP-62, 48 h): > 100000 nM | CC50 ([20]; HOP-62, 48 h, read-out: LC50 (the source's name)): > 100000 nM | MRT last [21]: 6 h | growth inhibition (GI) [22]: Dose-dependent effect | GI50 ([22]; A549, 48 h): 278 nM | TGI ([22]; A549, 48 h): 13600 nM | CC50 ([22]; A549, 48 h, read-out: LC50 (the source's name)): > 100000 nM | Activity [23]: Non-toxic | Cmax [24]: 1500 ng/mL | Activity [25]: 73.14% | Activity [26]: 14.61% | Activity [27]: 75.43%
